# Measurements: ChEMBL document CHEMBL4715845, “Conjugable A adenosine receptor antagonists for the development of functionalized ligands and their use in fluorescent probes” (Eur J Med Chem, 2020)
# How the values were obtained:
# Homo sapiens [1] = organism: Homo sapiens; assay: Selectivity ratio of Ki for displacement of [3H]CGS21680 from recombinant human A2AAR expressed in HEK293 cell membranes to Ki for displacement of [125I]AB-MEC from recombinant human A3R expressed in CHO cell membranes
# [2] = target: T1, Adenosine receptor A1 (Homo sapiens) (UniProt P30542); assay: Displacement of [3H]R-PIA from recombinant human A1AR expressed in CHO cell membranes at 10 uM relative to control
# T1 sequence (whole entry): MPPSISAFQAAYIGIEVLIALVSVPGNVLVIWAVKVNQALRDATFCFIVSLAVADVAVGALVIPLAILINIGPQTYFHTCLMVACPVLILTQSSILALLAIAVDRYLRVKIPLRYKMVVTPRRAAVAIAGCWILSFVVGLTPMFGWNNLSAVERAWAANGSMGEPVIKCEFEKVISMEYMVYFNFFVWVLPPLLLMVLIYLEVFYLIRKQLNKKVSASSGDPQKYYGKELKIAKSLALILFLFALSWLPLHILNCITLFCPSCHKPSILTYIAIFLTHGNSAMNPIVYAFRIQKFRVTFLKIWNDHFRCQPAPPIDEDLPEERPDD
# Outline: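 [3H]R-PIA competition at membranes of CHO cells expressing recombinant human A1AR, with test compound at a single concentration of 10 μM. Adenosine deaminase (3 units/mL) present in the 30 min, 30 °C preincubation and during incubation. Final DMSO ≤2%. Bound radioligand collected on GF/B filters. Reported as % inhibition of specific binding.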
# Homo sapiens [3] = organism: Homo sapiens; assay: Selectivity ratio of Ki for displacement of [3H]R-PIA from recombinant human A1AR expressed in CHO cell membranes to Ki for displacement of [125I]AB-MEC from recombinant human A3R expressed in CHO cell membranes
# Homo sapiens [4] = organism: Homo sapiens; assay: Selectivity ratio of Ki for displacement of [3H]R-PIA from recombinant human A1AR expressed in CHO cell membranes to Ki for displacement of [3H]CGS21680 from recombinant human A2AAR expressed in HEK293 cell membranes
inhibition [2] [%],Structure (SMILES),Ratio Ki (Homo sapiens [1]),Ratio Ki (Homo sapiens [3]),Ratio Ki (Homo sapiens [4])
,Cn1cc2c(nc(NC(=O)CCCc3cn(CCCCCCNC(=O)c4ccc(-c5c6ccc(=N)c(S(=O)(=O)O)c-6oc6c(S(=O)(=O)O)c(N)ccc56)c(C(=O)O)c4)nn3)n3nc(-c4ccco4)nc23)n1,2.83,,
4,Cn1cc2c(nc(NC(=O)Nc3ccc(CC(=O)O)cc3)n3nc(-c4ccco4)nc23)n1,7.8,> 78,> 10
